Test [1] has as its target Cyclin-dependent kinase 11B (Homo sapiens) (UniProt P21127). In words: Inhibition of PITSLRE Lys2 labeling site in human A-375 cells at 0.5 uM by KiNativ Profiling analysis relative to control. The test is classed as cell-based.
For test [2], the target named is T1, Mitogen-activated protein kinase kinase kinase 2 (Homo sapiens) (UniProt Q9Y2U5).
T1 sequence (whole entry): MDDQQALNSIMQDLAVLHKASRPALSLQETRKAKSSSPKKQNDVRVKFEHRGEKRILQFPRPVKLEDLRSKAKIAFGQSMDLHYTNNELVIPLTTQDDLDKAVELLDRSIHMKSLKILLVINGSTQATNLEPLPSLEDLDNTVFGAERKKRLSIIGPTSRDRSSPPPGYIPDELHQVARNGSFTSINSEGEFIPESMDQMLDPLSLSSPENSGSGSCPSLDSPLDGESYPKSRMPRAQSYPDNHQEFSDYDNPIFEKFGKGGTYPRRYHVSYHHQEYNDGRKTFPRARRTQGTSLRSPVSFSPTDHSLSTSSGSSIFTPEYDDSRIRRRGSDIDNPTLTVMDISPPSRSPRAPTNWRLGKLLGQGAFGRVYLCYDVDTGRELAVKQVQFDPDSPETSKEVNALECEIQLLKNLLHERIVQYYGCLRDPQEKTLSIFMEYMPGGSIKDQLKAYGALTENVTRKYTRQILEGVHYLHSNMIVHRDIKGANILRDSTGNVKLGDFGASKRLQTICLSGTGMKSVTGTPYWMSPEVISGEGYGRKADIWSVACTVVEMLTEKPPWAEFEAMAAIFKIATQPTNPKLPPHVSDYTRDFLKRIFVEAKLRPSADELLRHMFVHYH
In words: Inhibition of MAP3K2 Lys1 labeling site harbouring ELAVKQVQFDPDSPETSKEVNALECEIQLLK in human A-375 cells at 5 uM by KiNativ Profiling analysis relative to control. The test is classed as cell-based.

Test [3] concerns the target Serine/threonine-protein kinase 26 (Homo sapiens) (UniProt Q9P289). Put plainly: Inhibition of MST4 Lys1 labeling site in human A-375 cells at 5 uM by KiNativ Profiling analysis relative to control. The test is classed as cell-based.
Test [4] has as its target Mitogen-activated protein kinase kinase kinase kinase 4 (Homo sapiens, UniProt O95819). Put plainly: Inhibition of ZC1/HGK (unknown origin) Lys1 labeling site by KiNativ Profiling analysis.
For test [5], the target named is Serine/threonine-protein kinase 24 (Homo sapiens) (UniProt Q9Y6E0). In words: Inhibition of MST3 ACT labeling site in human A-375 cells at 5 uM by KiNativ Profiling analysis relative to control. The test is classed as cell-based.
For test [6], the target named is DNA-PK/Ku70/Ku85 (Homo sapiens) (UniProt P78527+P12956+P13010). In words: Inhibition of DNAPK ATP labeling site harbouring EHPFLVKGGEDLR in human A-375 cells at 0.5 uM by KiNativ Profiling analysis relative to control. The test is classed as cell-based. Summed up: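 Live A375 melanoma cells were treated with compound at 0.5 or 5 μM, then lysed. Lysates were labeled with a lysine-reactive ATP or ADP-biotin probe. The read-out was protection of each kinase probe-labeling site from labeling, relative to control.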

The target in test [7] is T2, Serine/threonine-protein kinase NLK (Homo sapiens) (UniProt Q9UBE8).
T2 sequence (whole entry): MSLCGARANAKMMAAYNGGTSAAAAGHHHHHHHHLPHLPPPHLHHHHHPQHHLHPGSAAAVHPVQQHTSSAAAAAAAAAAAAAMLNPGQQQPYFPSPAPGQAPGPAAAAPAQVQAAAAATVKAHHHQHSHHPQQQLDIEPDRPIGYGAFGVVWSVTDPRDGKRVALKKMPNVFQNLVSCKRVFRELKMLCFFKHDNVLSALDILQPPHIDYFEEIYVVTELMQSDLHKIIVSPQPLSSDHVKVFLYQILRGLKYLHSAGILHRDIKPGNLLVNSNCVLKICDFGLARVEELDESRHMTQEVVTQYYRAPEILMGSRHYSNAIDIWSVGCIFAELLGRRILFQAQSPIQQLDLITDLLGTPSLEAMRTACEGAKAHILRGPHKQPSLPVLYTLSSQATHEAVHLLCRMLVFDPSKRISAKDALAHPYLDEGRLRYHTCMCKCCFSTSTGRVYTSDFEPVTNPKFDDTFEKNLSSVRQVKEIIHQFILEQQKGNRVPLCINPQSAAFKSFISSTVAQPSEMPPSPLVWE
Put plainly: Inhibition of NLK Lys2 labeling site in human A-375 cells at 0.5 uM by KiNativ Profiling analysis relative to control. The test is classed as cell-based.

Test [8] addresses T3, Inhibitor of nuclear factor kappa-B kinase subunit epsilon (Homo sapiens) (UniProt Q14164).
T3 sequence (whole entry): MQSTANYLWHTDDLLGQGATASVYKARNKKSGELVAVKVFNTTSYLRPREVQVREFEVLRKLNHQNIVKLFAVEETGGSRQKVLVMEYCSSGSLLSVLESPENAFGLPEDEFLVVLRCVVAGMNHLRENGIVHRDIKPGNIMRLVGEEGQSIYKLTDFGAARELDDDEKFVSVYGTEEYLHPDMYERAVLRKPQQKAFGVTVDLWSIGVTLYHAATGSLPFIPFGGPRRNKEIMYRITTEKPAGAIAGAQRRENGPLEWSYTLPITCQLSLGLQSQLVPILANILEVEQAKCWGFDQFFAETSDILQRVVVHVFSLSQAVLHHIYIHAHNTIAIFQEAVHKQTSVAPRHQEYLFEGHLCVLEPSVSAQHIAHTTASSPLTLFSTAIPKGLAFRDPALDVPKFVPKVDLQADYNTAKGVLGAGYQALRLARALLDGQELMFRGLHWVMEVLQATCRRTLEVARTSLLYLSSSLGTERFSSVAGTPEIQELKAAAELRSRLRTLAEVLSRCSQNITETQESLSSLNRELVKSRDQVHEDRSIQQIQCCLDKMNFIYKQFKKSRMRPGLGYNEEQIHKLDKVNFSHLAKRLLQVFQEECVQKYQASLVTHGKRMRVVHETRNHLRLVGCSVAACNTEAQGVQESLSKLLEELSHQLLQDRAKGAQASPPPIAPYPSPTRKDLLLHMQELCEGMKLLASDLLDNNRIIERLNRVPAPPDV
Put plainly: Inhibition of IKKe Lys2 labeling site in human A-375 cells at 0.05 uM by KiNativ Profiling analysis relative to control. The test is classed as cell-based.

The target in test [9] is Serine/threonine-protein kinase Nek7 (Homo sapiens) (UniProt Q8TDX7). In words: Inhibition of NEK7 Lys1 labeling site in human A-375 cells at 0.5 uM by KiNativ Profiling analysis relative to control. The test is classed as cell-based.
Serine/threonine-protein kinase Nek7 (Homo sapiens), sequence (Q8TDX7 whole entry, looked up): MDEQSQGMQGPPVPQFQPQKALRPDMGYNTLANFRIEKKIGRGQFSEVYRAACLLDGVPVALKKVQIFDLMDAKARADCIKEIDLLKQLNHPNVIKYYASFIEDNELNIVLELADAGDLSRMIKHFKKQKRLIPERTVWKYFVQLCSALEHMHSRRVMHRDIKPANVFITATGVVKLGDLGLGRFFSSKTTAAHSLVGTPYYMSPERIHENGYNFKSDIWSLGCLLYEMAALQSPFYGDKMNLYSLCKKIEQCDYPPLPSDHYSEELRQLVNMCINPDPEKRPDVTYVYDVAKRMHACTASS
Test [10] deals with 5'-AMP-activated protein kinase catalytic subunit alpha-2 (Homo sapiens) (UniProt P54646). Put plainly: Inhibition of AMPKa2 Lys1 labeling site in human A-375 cells at 0.05 uM by KiNativ Profiling analysis relative to control. The test is classed as cell-based.
5'-AMP-activated protein kinase catalytic subunit alpha-2 (Homo sapiens), sequence (P54646 whole entry, looked up): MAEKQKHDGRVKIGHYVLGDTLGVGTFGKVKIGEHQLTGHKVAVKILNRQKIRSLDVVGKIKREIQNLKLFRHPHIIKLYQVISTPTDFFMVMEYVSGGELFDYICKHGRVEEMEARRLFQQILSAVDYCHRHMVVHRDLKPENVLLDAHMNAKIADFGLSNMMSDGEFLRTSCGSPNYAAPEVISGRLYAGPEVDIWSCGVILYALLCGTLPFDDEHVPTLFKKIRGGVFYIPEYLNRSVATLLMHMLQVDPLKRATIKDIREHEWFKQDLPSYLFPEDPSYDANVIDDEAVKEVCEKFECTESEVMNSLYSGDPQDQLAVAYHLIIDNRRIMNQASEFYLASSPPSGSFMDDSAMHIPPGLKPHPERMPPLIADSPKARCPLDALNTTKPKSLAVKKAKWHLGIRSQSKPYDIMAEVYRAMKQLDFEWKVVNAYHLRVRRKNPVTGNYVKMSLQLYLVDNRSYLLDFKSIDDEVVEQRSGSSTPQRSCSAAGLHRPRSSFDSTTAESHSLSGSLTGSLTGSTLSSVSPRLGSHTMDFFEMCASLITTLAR
In test [11] the target is Mitogen-activated protein kinase kinase kinase 1 (Homo sapiens) (UniProt Q13233). In words: Inhibition of MAP3K1 Lys2 labeling site in human A-375 cells at 0.5 uM by KiNativ Profiling analysis relative to control. The test is classed as cell-based.
Mitogen-activated protein kinase kinase kinase 1 (Homo sapiens), sequence (Q13233 whole entry): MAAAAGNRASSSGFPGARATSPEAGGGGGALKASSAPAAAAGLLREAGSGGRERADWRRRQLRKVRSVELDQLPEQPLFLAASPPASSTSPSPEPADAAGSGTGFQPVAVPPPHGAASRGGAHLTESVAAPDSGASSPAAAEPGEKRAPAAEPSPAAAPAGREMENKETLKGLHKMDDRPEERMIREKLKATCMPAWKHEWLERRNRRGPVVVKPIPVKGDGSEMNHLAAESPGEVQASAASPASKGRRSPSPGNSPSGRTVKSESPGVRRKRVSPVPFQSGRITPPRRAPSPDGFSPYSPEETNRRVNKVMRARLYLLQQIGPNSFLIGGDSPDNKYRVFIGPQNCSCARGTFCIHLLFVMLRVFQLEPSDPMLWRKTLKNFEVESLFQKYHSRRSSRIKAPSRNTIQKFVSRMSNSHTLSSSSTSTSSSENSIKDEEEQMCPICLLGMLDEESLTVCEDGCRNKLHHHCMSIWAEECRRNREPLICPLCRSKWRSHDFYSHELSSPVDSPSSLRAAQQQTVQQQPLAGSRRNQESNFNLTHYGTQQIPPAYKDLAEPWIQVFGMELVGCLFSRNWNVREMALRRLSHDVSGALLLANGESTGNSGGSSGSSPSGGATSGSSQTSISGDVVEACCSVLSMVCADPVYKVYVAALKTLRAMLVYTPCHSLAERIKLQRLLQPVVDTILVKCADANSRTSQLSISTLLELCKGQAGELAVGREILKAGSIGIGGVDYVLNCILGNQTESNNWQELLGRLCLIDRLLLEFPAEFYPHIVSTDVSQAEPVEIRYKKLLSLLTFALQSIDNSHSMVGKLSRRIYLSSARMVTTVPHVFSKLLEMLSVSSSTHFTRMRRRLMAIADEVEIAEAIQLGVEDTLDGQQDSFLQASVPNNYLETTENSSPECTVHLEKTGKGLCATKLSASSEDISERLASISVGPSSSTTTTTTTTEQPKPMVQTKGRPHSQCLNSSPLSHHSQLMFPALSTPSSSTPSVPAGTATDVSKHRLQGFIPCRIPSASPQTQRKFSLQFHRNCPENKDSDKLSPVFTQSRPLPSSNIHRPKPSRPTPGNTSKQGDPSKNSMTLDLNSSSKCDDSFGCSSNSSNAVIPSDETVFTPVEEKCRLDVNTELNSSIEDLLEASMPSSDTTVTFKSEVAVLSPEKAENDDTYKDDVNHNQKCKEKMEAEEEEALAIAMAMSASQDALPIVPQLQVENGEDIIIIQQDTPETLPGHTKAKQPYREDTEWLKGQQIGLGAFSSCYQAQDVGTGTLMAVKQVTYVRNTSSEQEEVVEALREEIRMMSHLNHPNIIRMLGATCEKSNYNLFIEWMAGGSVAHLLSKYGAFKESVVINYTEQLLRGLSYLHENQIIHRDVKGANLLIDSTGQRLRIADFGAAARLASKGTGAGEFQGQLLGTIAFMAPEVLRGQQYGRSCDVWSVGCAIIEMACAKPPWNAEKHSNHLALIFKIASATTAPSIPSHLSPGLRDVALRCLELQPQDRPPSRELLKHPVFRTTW

Molecules are shown by their SMILES.

Serine/threonine-protein kinase 26 (Homo sapiens), sequence (Q9P289 2-416 limits assumed): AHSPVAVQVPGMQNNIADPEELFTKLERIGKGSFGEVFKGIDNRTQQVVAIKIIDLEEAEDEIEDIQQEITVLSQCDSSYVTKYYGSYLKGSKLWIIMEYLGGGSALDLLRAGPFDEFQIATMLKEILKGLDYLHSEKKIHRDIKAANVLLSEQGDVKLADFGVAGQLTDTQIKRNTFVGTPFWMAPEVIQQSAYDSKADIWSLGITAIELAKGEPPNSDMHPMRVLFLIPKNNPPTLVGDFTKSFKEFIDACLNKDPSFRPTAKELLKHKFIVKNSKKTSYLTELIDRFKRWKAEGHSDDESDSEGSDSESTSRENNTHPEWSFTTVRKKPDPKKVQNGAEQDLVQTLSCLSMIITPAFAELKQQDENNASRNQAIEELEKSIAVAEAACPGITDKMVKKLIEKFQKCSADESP
Mitogen-activated protein kinase kinase kinase kinase 4, sequence (O95819 whole entry): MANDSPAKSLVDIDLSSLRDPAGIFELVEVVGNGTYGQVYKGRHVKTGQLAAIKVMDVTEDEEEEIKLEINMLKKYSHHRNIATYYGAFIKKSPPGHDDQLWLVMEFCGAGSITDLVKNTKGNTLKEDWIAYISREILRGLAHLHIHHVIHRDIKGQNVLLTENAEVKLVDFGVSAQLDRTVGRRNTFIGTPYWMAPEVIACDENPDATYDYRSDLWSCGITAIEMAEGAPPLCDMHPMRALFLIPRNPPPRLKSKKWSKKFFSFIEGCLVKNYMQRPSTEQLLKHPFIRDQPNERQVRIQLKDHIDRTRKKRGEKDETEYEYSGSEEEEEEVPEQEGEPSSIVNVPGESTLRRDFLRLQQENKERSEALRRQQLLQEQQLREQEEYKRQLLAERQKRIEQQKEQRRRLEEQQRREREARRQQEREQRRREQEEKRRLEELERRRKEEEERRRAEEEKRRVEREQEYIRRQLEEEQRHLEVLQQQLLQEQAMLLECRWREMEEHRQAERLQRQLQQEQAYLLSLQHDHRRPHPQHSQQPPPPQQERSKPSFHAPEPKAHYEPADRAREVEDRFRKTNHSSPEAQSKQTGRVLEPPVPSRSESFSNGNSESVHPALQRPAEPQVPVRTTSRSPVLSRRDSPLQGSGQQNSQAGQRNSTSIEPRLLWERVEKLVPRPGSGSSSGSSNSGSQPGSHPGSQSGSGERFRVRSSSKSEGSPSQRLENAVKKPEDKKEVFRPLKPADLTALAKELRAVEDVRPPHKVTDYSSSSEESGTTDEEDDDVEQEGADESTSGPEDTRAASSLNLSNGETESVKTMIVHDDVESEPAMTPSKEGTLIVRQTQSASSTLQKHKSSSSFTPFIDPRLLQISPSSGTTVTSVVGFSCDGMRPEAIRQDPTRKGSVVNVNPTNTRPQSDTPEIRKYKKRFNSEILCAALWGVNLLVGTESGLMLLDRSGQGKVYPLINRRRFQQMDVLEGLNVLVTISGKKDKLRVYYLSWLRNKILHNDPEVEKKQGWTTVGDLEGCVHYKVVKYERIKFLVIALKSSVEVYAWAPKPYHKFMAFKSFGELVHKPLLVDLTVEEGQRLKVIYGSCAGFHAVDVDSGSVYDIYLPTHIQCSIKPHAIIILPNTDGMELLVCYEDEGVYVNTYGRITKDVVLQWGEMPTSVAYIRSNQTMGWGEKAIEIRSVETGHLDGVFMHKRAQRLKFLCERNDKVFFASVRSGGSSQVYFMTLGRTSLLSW
Cyclin-dependent kinase 11B (Homo sapiens), sequence (P21127 whole entry): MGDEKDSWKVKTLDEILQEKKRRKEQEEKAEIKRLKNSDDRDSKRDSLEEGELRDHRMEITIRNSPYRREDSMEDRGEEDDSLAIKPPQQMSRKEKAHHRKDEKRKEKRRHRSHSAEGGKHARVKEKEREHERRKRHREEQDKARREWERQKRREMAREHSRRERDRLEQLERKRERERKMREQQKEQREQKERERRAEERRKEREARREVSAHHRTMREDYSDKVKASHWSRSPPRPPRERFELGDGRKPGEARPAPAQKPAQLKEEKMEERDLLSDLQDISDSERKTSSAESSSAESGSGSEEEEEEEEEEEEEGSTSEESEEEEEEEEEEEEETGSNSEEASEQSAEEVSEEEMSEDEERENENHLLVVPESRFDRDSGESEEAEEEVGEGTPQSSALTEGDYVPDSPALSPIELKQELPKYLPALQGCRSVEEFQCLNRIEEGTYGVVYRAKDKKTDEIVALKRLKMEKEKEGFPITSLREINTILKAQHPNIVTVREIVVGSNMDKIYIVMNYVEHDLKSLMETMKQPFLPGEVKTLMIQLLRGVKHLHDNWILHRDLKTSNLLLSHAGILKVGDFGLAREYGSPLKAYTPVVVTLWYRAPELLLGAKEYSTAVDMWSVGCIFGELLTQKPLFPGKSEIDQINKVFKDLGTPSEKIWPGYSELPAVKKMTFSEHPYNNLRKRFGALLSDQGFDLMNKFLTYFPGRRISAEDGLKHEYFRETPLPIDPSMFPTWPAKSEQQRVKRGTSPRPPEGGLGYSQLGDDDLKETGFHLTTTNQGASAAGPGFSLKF

Consider `CCN1CCN(Cc2ccc(NC(=O)c3ccc(C)c(/C=C/c4cnc5[nH]ccc5c4OC)c3)cc2C(F)(F)F)CC1`, for which the inhibition – broadly, the change of the read-out against control, counted positive when it falls – in [1] was -0.4%; in test [2], 60.6%; in test [3], -6.1%; in [5], 13.7%; in test [6], 13.8%; in [7], 27.3%. The inhibition in [8] amounted to 19.8%; in test [9], 7.8%; in test [10], 7.4%; in test [11], 43.9%. For the same molecule, the half-maximal inhibitory concentration (IC50) – broadly, the concentration at which inhibition is half-maximal – in [4] came to 9.75 µM.

As for `CCN1CCN(Cc2ccc(NC(=O)c3ccc(C)c(Oc4ccnc5[nH]ccc45)c3)cc2C(F)(F)F)CC1`, the inhibition was -2.7% in test [1]; 44.4% in [2]; 1.1% in test [3]; 35.1% in test [5]; 3.2% in test [6]; 3.1% in [7]. Besides, the inhibition in [8] is 29.2%; in [9] it was -0.5%; in [10], 13.4%; in [11], 39.7%. Further, the 50% inhibitory concentration (IC50) in [4] stood at 3.25 µM.

(Values after ChEMBL document CHEMBL5696442, “Discovery of type II inhibitors of TGFβ-activated kinase 1 (TAK1) and mitogen-activated protein kinase kinase kinase kinase 2 (MAP4K2)” (J Med Chem, 2015).)
